According to ChEMBL document CHEMBL3098049, “Concise synthesis and biological evaluation of 2-Aroyl-5-amino benzo[b]thiophene derivatives as a novel class of potent antimitotic agents” (J Med Chem, 2013):
Activity calls are given as the source filed them. The calls are words filed in the database; no cut-off is given here.

Tests used:
Jurkat = assay: Cell cycle arrest in human Jurkat cells assessed as reduction in S phase up to 60 nM after 24 hrs by propidium iodide staining-based flow cytometric analysis relative to control; assay type: functional
How it was run: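 Jurkat cells treated for 24 h, fixed, PI-labelled and analysed by flow cytometry for cell-cycle phase distribution. Mean of three independent experiments.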

MNNG-HOS = assay: Cytotoxicity against human MNNG-HOS cells; assay type: functional, cell-based; conditions: HOS-TE85
Tubulin (Homo sapiens) = Tubulin (Homo sapiens) (UniProt P68371+Q9H4B7+P0DPH7+P68366+Q13509+Q71U36+P04350+Q3ZCM7+P07437+P68363+Q9BQE3+Q6PEY2+Q13885+Q9BVA1+Q9BUF5); assay: Displacement of [3H]-colchicine from tubulin (unknown origin) at 5 uM after 10 mins relative to control; assay type: protein-complex assay
HeLa [1] = assay: Induction of mitochondrial ROS generation in human HeLa cells after 24 to 48 hrs by H2-DCFDA staining-based flow cytometric analysis; assay type: functional, cell-based
How it was run: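 HeLa cells incubated 24 or 48 h with compound, stained with H₂-DCFDA, and intracellular ROS measured by flow cytometry. Mean of three independent experiments.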

HeLa [2] = assay: Downregulation of cdc25c protein expression in human HeLa cells at 10 to 100 nM after 24 to 48 hrs by Western blot analysis; assay type: functional, cell-based
How it was run: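 HeLa cultures treated 24 or 48 h, washed in cold PBS, lysed 30 min at 0 °C, clarified at 15000g. 20 μg protein run on 7.5−15% gradient SDS-PAGE and blotted to PVDF. Primary antibodies 2 h at room temperature, peroxidase secondary 60 min, ECL detection. Membranes stripped and reprobed for β-actin as loading control.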

COc1cc(C(=O)c2cc3cc(N)cc(OC)c3s2)cc(OC)c1OC was tested, and the Activity (Jurkat) was “Active”, the IC50 (MNNG-HOS) was 1 nM and the inhibition (Tubulin (Homo sapiens)) was 97%. For the same compound, the Activity (HeLa [1]) was “Dose-dependent effect” and the Activity (HeLa [2]) was “Active”.
